≈ marks a conversion by molar mass, not a printed value.
Legend:
Type in all cases: functional
BXPC-3 = test: Growth inhibition of human BXPC3 cells after 48 hrs; details: BXPC-3, 48 h
Method in brief: (§1)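 NCI sulforhodamine B assay. Cells in 5% fetal bovine serum/RPMI1640 seeded, grown 24 h, then exposed to serial compound dilutions for 48 h. Fixed with trichloroacetic acid, stained with sulforhodamine B, optical density read on a plate reader. GI50 taken as the concentration causing a 50% reduction in net protein increase.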

MCF7 = test: Growth inhibition of human MCF7 cells after 48 hrs; details: MCF7, 48 h; method in brief: as §1
NCI-H460 = test: Growth inhibition of human NCI-H460 cells after 48 hrs; details: NCI-H460, 48 h; method in brief: as §1
SF-268 = test: Growth inhibition of human SF268 cells after 48 hrs; details: SF-268, 48 h; method in brief: as §1
KM-20L2 = test: Growth inhibition of human KM20L2 cells after 48 hrs; details: KM-20L2, 48 h; method in brief: as §1
DU-145 = test: Growth inhibition of human DU145 cells after 48 hrs; details: DU-145, 48 h; method in brief: as §1
P388 = test: Growth inhibition of murine P388 cells after 48 hrs; details: Mus musculus, P388, 48 h; read-out: ED50 (the source's name)
Method in brief: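 Mouse leukemia P388 cells held 24 h in 10% horse serum/Fisher medium, then incubated 48 h with serial compound dilutions. Cell numbers counted on a Coulter particle counter; ED50 taken as the concentration giving 50% growth inhibition.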

SMILES	GI50 (BXPC-3) [µg/mL]	GI50 (MCF7) [µg/mL]	GI50 (NCI-H460) [µg/mL]	GI50 (DU-145) [µg/mL]	EC50 (P388) [µg/mL]	GI50 (SF-268) [µg/mL]	GI50 (KM-20L2) [µg/mL]
CC(=O)O[C@@H]1[C@@H](OC(C)=O)[C@H](OC(C)=O)[C@H]2c3cc4c(c(O)c3C(=O)N[C@H]2[C@@H]1OC(C)=O)OCO4	1.8 (≈ 3.65 µM)	2 (≈ 4.05 µM)	1.3 (≈ 2.63 µM)	1.4 (≈ 2.84 µM)	0.2 (≈ 0.405 µM)	3 (≈ 6.08 µM)	1.8 (≈ 3.65 µM)
O=C1N[C@H]2[C@H](O)[C@H](O)[C@@H](O)[C@H](O)[C@H]2c2cc3c(c(O)c21)OCO3	0.32 (≈ 0.984 µM)	0.27 (≈ 0.83 µM)	0.23 (≈ 0.707 µM)	0.21 (≈ 0.646 µM)	0.14 (≈ 0.43 µM)	0.26 (≈ 0.799 µM)	0.31 (≈ 0.953 µM)
CC(=O)O[C@@H]1[C@@H](OC(C)=O)[C@H](O)[C@H]2c3cc4c(c(O)c3C(=O)N[C@H]2[C@@H]1OC(C)=O)OCO4	> 1	> 1	> 1	> 1	> 1	> 1	> 1
CC(=O)Oc1c2c(cc3c1C(=O)N[C@@H]1C3=C[C@H](OC(C)=O)[C@@H](OC(C)=O)[C@H]1OC(C)=O)OCO2	0.16 (≈ 0.337 µM)	0.088 (≈ 0.185 µM)	0.28 (≈ 0.589 µM)	0.023 (≈ 0.0484 µM)	0.027 (≈ 0.0568 µM)	0.055 (≈ 0.116 µM)	0.043 (≈ 0.0904 µM)
O=C1N[C@@H]2C(=C[C@H](O)[C@@H](O)[C@H]2O)c2cc3c(c(O)c21)OCO3 [NARCICLASINE]	0.0035 (≈ 0.0114 µM)	0.0032 (≈ 0.0104 µM)	0.0084 (≈ 0.0273 µM)	0.0032 (≈ 0.0104 µM)	0.0012 (≈ 0.00391 µM)	0.0031 (≈ 0.0101 µM)	0.0032 (≈ 0.0104 µM)
O=C1N[C@H]2[C@H](O)[C@H](O)[C@@H](O)[C@H](O)[C@@H]2c2cc3c(c(O)c21)OCO3 [PANCRATISTATIN]	0.02 (≈ 0.0615 µM)	0.023 (≈ 0.0707 µM)	0.032 (≈ 0.0984 µM)	0.015 (≈ 0.0461 µM)	0.017 (≈ 0.0523 µM)	0.014 (≈ 0.043 µM)	0.025 (≈ 0.0769 µM)

Now from value to compound, other results behind:

GI50 (BXPC-3) [µg/mL]	GI50 (MCF7) [µg/mL]	GI50 (NCI-H460) [µg/mL]	GI50 (DU-145) [µg/mL]	EC50 (P388) [µg/mL]	SMILES	GI50 (SF-268) [µg/mL]	GI50 (KM-20L2) [µg/mL]
> 10	> 10	> 10	> 10	> 10	CC(=O)O[C@@H]1[C@@H](OC(C)=O)[C@H](O)[C@@]2(O)c3cc4c(c(O)c3C(=O)N[C@H]2[C@@H]1OC(C)=O)OCO4	> 10	> 10
> 1	> 1	> 1	> 1	> 1	CC(=O)O[C@H]1[C@@H](OC(C)=O)[C@@H]2NC(=O)c3c(cc4c(c3O)OCO4)[C@@]23OC(=S)O[C@H]3[C@@H]1OC(C)=O	> 1	> 1
> 10	> 10	> 10	> 10	> 10	COC(=O)C(=O)Oc1c2c(cc3c1C(=O)N(C(=O)C(=O)OC)[C@H]1[C@H](OC(C)=O)[C@H](OC(C)=O)[C@@H](OC(C)=O)[C@H](OC(C)=O)[C@@]31OC(=O)C(=O)OC)OCO2	> 10	> 10
14.4 (≈ 28.3 µM)	5.2 (≈ 10.2 µM)	> 10	4.3 (≈ 8.44 µM)	1.7 (≈ 3.34 µM)	CC(=O)Oc1c2c(cc3c1C(=O)N[C@H]1[C@H](OC(C)=O)[C@H](OC(C)=O)[C@@H](OC(C)=O)[C@H](O)[C@@]31O)OCO2	9.9 (≈ 19.4 µM)	3.6 (≈ 7.07 µM)
> 10	> 10	> 10	> 10	8.9 (≈ 16.1 µM)	CC(=O)Oc1c2c(cc3c1C(=O)N[C@H]1[C@H](OC(C)=O)[C@H](OC(C)=O)[C@@H](OC(C)=O)[C@H](OC(C)=O)[C@@]31O)OCO2	> 10	> 10
0.011 (≈ 0.0254 µM)	0.06 (≈ 0.138 µM)	0.033 (≈ 0.0761 µM)	0.028 (≈ 0.0646 µM)	0.013 (≈ 0.03 µM)	CC(=O)O[C@@H]1[C@H](OC(C)=O)[C@@H](OC(C)=O)C=C2c3cc4c(c(O)c3C(=O)N[C@H]21)OCO4	0.16 (≈ 0.369 µM)	0.051 (≈ 0.118 µM)
3.1 (≈ 6.28 µM)	4.9 (≈ 9.93 µM)	2.9 (≈ 5.88 µM)	1.5 (≈ 3.04 µM)	1.5 (≈ 3.04 µM)	CC(=O)O[C@H]1[C@@H](OC(C)=O)[C@@H]2NC(=O)c3c(cc4c(c3O)OCO4)[C@@]23OC(=O)O[C@H]3[C@@H]1OC(C)=O	7.5 (≈ 15.2 µM)	2.8 (≈ 5.68 µM)

From ChEMBL document CHEMBL1142985, “Antineoplastic agents. 550. Synthesis of 10b(s)-epipancratistatin from (+)-narciclasine” (2007)
